Where a name gives a salt, the structure may show the parent alone.
Experiments:
[1] = tested on: HT22 cells; test: Erastin-induced ferroptosis in HT22 cells; assay type: cell-based, mouse
In short: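 HT22 cells were cotreated with Erastin and test compound, and cell viability was measured. A value was reported as not determined where viability was below 50% at 1.0 μM compound with Erastin.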

[2] = tested on: HT22 cells; test: Lipid ROS; assay type: cell-based, mouse; conditions: 3 h; for lipid ROS, oxidized BODIPY-C11 fluorescence intensity: 1 μM RSL3, 0.5 μM compound
In short: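 HT22 cells were exposed to 1 μM RSL3 with or without 0.5 μM test compound or 0.5 μM Fer-1 for 3 h. Lipid ROS was detected with BODIPY-C11 (oxidized form, green) by confocal microscopy (Hoechst 33342 nuclei) and by flow cytometry. Cytosolic ROS was measured by flow cytometry with carboxy-H2DCFDA.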

[3] = tested on: HT22 cells; test: LC3-II level; assay type: cell-based, mouse; conditions: 6 h, Western blotting
[4] = tested on: PTGS2 mRNA; test: PTGS2 mRNA expression; assay type: cell-based, mouse; conditions: 12 h
[5] = tested on: HT-1080 cells; test: Ferroptosis induced by Erastin, RSL3, ML210 or GPX4 knockdown in HT-1080 cells; assay type: cell-based, human
In short: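 HT-1080 cells were transfected for 12 h with scrambled siRNA (si-NC) or GPX4-targeting siRNA. Cells were then treated for 36 h with or without 0.5 μM test compound, 0.5 μM Fer-1 or 20 μM DFO. Viability was read by CCK-8. Values are mean ± SEM of three independent experiments.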

[6] = tested on: ferritin; test: Ferritin protein level; assay type: cell-based, mouse; conditions: 6 h
[7] = tested on: HT22 cells; test: Intracellular Fe^2+; assay type: cell-based, mouse; conditions: 6 h; for fluorescence intensity of FerroOrange (free Fe^2+): 0.5 μM 9a or 50 μM DFO
In short: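 Live HT22 cells were given 0.5 μM test compound or 50 μM DFO for 6 h, then imaged by confocal microscopy with the Fe2+ probe FerroOrange; nuclei were stained with Hoechst 33342. Lysosomal Fe2+ was scored as FerroOrange signal colocalised with LysoTracker Green per cell, about 100 cells per condition. Three independent experiments, mean ± SEM.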

[8] = biological target: T1, NCOA4^383–522 (Homo sapiens, UniProt Q13772); test: Pull-down of recombinant NCOA4^383–522; assay type: binding; conditions: protein preincubated with 9a 1 h
T1 sequence (Q13772 383-522): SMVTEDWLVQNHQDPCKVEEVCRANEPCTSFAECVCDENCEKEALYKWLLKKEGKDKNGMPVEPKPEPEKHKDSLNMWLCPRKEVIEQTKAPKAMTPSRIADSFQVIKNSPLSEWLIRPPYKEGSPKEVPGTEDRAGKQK
In short: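 Recombinant NCOA4 383–522 or FTH1 protein was pretreated with test compound or DMSO for 1 h. It was then incubated for 1 h with increasing concentrations of a biotinylated probe precoupled to streptavidin magnetic beads. Bead-bound protein was detected by silver staining and Western blotting.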

[9] = biological target: T2, NCOA4^383–522–FTH1 interaction (Homo sapiens, UniProt Q13772); test: ELISA for NCOA4^383–522–FTH1 protein-protein interaction; assay type: binding
T2 sequence (Q13772 383-522): T1 sequence (Q13772 383-522)
In short: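 Test compound at the indicated concentrations was preincubated with recombinant NCOA4 383–522. Binding of NCOA4 383–522 to FTH1 was then monitored by ELISA to build a dose–response curve. Values are mean ± SEM of three independent experiments.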

[10] = tested on: HT-1080 cells; test: Lipid ROS in HT-1080 cells after GPX4 knockdown; assay type: cell-based, human; conditions: 0.5 μM 9a, 36 h
[11] = biological target: T3, NCOA4 (Homo sapiens, UniProt Q13772); test: Biotin–streptavidin pull-down from HEK-293T lysates; assay type: binding; conditions: lysate preincubated with 9a (20 μM) 6 h at 4 °C
T3 sequence (Q13772 1-614): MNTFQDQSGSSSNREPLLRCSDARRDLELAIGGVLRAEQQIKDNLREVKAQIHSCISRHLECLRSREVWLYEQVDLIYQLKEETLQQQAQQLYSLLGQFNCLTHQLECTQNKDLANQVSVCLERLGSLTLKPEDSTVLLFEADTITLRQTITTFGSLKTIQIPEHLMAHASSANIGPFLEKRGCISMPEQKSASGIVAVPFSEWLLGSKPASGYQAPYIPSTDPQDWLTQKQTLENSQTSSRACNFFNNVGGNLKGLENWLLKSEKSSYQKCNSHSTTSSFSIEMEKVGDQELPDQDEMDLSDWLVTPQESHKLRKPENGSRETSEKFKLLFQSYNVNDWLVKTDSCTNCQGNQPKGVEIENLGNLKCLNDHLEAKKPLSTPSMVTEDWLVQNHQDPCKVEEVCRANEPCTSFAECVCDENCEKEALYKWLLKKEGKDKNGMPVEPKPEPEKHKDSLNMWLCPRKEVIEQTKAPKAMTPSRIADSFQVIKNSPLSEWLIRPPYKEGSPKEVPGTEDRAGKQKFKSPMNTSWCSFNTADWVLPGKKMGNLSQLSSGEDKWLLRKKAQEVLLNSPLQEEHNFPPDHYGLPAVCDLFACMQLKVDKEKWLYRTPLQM
In short: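 HEK-293T lysates expressing FTH1-Myc-His and NCOA4-Flag were pretreated with test compound or DMSO for 6 h at 4 °C. They were then incubated overnight at 4 °C with increasing concentrations of a biotinylated probe precoupled to streptavidin magnetic beads. Precipitates were pulled down with the beads and immunoblotted with anti-tag antibodies. Biotin-PEG3-N3 served as the negative-control probe.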

[12] = tested on: HT22 cells; test: Non-ferroptotic cell death; assay type: cell-based, mouse
[13] = biological target: T1, NCOA4^383–522; test: Surface plasmon resonance binding to NCOA4^383–522
[14] = biological target: T4, NCOA4–FTH1 interaction (Homo sapiens, UniProt Q13772); test: Coimmunoprecipitation of NCOA4 and FTH1 in cells; assay type: cell-based
T4 sequence (Q13772 1-614): T3 sequence (Q13772 1-614)

[15] = tested on: HT22 cells; test: Ferroptosis induced by cysteine depletion, BSO or ML210 in HT22 cells; assay type: cell-based, mouse; conditions: for cell death from cysteine depletion: cystine-free media 24 h, 0.5 μM 9a, 0.5 μM Fer-1 or 20 μM DFO
[16] = tested on: MCAO model of ischemic stroke; assay type: in vivo, rat; conditions: for infarct volume (TTC staining): rat, in vivo
[17] = tested on: HT22 cells; test: Intracellular GSH level and GPX4 expression in HT22 cells; assay type: cell-based, mouse; conditions: 12 h
[18] = tested on: HT22 cells; test: RSL3-induced ferroptosis in HT22 cells; assay type: cell-based; conditions: Mus musculus, HT-22, 24 h, read-out: EC50, inhibition of RSL3-induced death

CCCOc1ccc2c(c1)CCN(c1cccc(-c3nc4ccc(N5CCN(C)CC5)cc4[nH]3)c1)C2 [14b]
EC50 ([1]; Mus musculus, HT-22, 24 h): 0.39 µM

CN1CCN(c2ccc3nc(-c4cccc(N5CCc6cc(F)ccc6C5)c4)[nH]c3c2)CC1 [9a]
lipid ROS, oxidized BODIPY-C11 fluorescence intensity [2]: remarkably decreased
RSL3-induced cytosolic ROS accumulation ([2]; carboxy-H2DCFDA, flow cytometry): suppressed by 9a in a dose-dependent manner
LC3-II level [3]: no ability to induce an increase in the LC3-II level
RSL3-induced PTGS2 mRNA expression [4]: dose-dependently inhibited the upregulation of PTGS2 expression
ferroptosis induced by Erastin, RSL3, or ML210 ([5]; inducers 1 μM, 24 h): inhibited ferroptosis
ferroptosis induced by knockdown of GPX4 ([5]; si-GPX4 12 h, then 0.5 μM 9a 36 h): significantly suppressed ferroptosis
mRNA expressions of FTH1 and FTL ([6]; 0.5 μM 9a, qPCR): did not change
protein level of ferritin ([6]; Western blotting): increased in a dose-dependent manner
fluorescence intensity of FerroOrange (free Fe^2+) [7]: significantly decreased
Fe^2+ in lysosomes (FerroOrange colocalized with LysoTracker Green) ([7]; 0.5 μM 9a): diminished
competition of Biotin-14d binding to NCOA4^383–522 [8]: blocked
IC50 [9]: 3.26 µM
lipid ROS accumulation induced by knockdown of GPX4 [10]: inhibited lipid ROS accumulation
competition of Biotin-14d binding to NCOA4 [11]: competitively inhibited
staurosporine (STS)-induced apoptosis ([12]; 0.5 μM STS, 24 h): cannot inhibit
hydrogen peroxide (H2O2)-induced necrosis ([12]; 2 mM H2O2, 12 h): cannot inhibit
TNF-α/SM-164/zVAD-fmk-induced necroptosis ([12]; 12 h): cannot inhibit
Kd [13]: 7.48 µM
EC50 ([1]; Mus musculus, HT-22, 24 h): 0.29 µM
NCOA4–FTH1 interaction, co-IP of FTH1-Myc-His and NCOA4-Flag ([14]; HEK-293T cells, 16 h treatment): substantially impaired
endogenous NCOA4–FTH1 interaction, co-IP ([14]; HT-1080 cells, 6 h): inhibited the endogenous NCOA4 interaction with FTH1
BSO-induced ferroptosis ([15]; 100 μM BSO, 12 h): dose-dependently prevented cell death
ML210-induced ferroptosis ([15]; ML210 10 μM, 24 h): ferroptosis inhibitory behavior similar to those of Fer-1 and DFO
cell death from cysteine depletion [15]: significantly reduced the level of cell death
4-hydroxynonenal (4-HNE) level in the lesioned hemisphere ([16]; 10 mg/kg i.p.): reduced
PTGS2 gene expression in the lesioned hemisphere ([16]; 10 mg/kg i.p.): significantly decreased
malondialdehyde (MDA) level in the lesioned hemisphere ([16]; 10 mg/kg i.p.): reduced
neurological deficits (Longa test) ([16]; 10 mg/kg i.p., 24 h after MCAO and reperfusion): improved neurological deficits
percentage of injured neurons in the cortex (Nissl staining) ([16]; 10 mg/kg i.p., lesioned hemisphere): reduced the percentage of injured neurons in the cortex
infarct volume (TTC staining) [16]: substantially reduced infarct volume
intracellular GSH level [17]: did not change
GPX4 expression ([17]; immunoblot): did not change

CN1CCN(c2ccc3nc(-c4cccc(N5CCc6ccccc6C5)c4)[nH]c3c2)CC1 [4a]
EC50 ([1]; Mus musculus, HT-22, 24 h): 0.5 µM

Cc1ccc2c(c1)CN(c1cccc(-c3nc4ccc(N5CCN(C)CC5)cc4[nH]3)c1)CC2 [9e]
EC50 ([1]; Mus musculus, HT-22, 24 h): 0.77 µM

CC(C)Oc1ccc2c(c1)CCN(c1cccc(-c3nc4ccc(N5CCN(C)CC5)cc4[nH]3)c1)C2 [14c]
EC50 ([1]; Mus musculus, HT-22, 24 h): 0.53 µM

c1cc(-c2nc3ccc(N4CCCCC4)cc3[nH]2)cc(N2CCc3ccccc3C2)c1 [4c]
EC50 ([1]; Mus musculus, HT-22, 24 h): 1.21 µM

COc1cccc2c1CN(c1cccc(-c3nc4ccc(N5CCN(C)CC5)cc4[nH]3)c1)CC2 [9f]
EC50 ([1]; Mus musculus, HT-22, 24 h): 0.33 µM

CC1CCN(c2ccc3nc(-c4cccc(N5CCc6ccccc6C5)c4)[nH]c3c2)CC1 [4b]
EC50 ([1]; Mus musculus, HT-22, 24 h): 0.64 µM

CC(=O)N(O)CCCCCNC(=O)CCC(=O)N(O)CCCCCNC(=O)CCC(=O)N(O)CCCCCN [DFO, Deferoxamine mesylate, reference compound]
fluorescence intensity of FerroOrange (free Fe^2+) [7]: significantly decreased
EC50 ([1]; Mus musculus, HT-22, 24 h): 5.75 µM
cell death from cysteine depletion [15]: significantly reduced the level of cell death

CCOc1ccc2c(c1)CCN(c1cccc(-c3nc4ccc(N5CCN(C)CC5)cc4[nH]3)c1)C2 [14a]
EC50 ([1]; Mus musculus, HT-22, 24 h): 0.51 µM

C#CCOc1ccc2c(c1)CCN(c1cccc(-c3nc4ccc(N5CCN(C)CC5)cc4[nH]3)c1)C2 [14d]
EC50 [18]: 0.69 µM
EC50 ([1]; Mus musculus, HT-22, 24 h): 0.88 µM

CCOC(=O)c1ccc(NC2CCCCC2)c(N)c1 [Fer-1, Ferrostatin-1, reference compound]
lipid ROS, oxidized BODIPY-C11 fluorescence intensity [2]: remarkably decreased
EC50 ([1]; 1 μM Erastin, 24 h, CCK-8): 0.082 µM
cell death from cysteine depletion [15]: significantly reduced the level of cell death
infarct volume (TTC staining) [16]: substantially reduced infarct volume
